Test results published in ChEMBL document CHEMBL1145899, “Estrogenic potential of 2-alkyl-4-(thio)chromenone 6-O-sulfamates: potent inhibitors of human steroid sulfatase” (J Med Chem, 2003).

Experiments:
[1] = biological target: Estrogen receptor beta (Homo sapiens) (UniProt Q92731)
[2] = biological target: T1, Estrogen receptor (Homo sapiens) (UniProt P03372)
T1 sequence (whole entry): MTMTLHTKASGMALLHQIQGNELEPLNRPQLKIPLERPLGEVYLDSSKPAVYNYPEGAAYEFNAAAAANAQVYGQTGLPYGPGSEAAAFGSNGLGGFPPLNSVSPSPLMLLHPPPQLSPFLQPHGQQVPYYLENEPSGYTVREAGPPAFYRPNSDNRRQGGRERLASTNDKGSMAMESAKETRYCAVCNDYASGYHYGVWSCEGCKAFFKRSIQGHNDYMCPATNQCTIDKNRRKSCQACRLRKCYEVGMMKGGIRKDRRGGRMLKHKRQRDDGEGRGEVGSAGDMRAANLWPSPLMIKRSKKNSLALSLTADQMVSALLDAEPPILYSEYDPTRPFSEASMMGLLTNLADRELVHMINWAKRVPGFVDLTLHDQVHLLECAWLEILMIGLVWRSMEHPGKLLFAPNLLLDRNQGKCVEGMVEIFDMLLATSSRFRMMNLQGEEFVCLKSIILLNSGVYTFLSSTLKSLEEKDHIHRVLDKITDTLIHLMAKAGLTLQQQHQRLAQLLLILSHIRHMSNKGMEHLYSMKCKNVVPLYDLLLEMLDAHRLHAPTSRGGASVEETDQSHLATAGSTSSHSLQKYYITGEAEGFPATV

[3] = test system: MCF7; assay: Stimulation of MCF-7 cell proliferation at 100 nM; type: functional, Homo sapiens
How it was run: (§1)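 MCF-7 cells hormone-depleted 10 days, then seeded at 20 000 cells/cm² in phenol red-free RPMI with 2.5% charcoal-stripped FCS and held 5 days. Compound (ethanol/DMSO, ≤0.1% solvent) added day 5, refreshed day 8; sulforhodamine counts days 5 and 10; triplicate wells. % stimulation = (growth vs solvent controls ×100) − 100.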

[4] = test system: MCF7; assay: Stimulation of MCF-7 cell proliferation at 1000 nM; type: functional, Homo sapiens
How it was run: as §1

[5] = test system: MCF7; assay: Stimulation of MCF-7 cell proliferation at 10 nM; type: functional, Homo sapiens
How it was run: as §1

[6] = biological target: T2, Steryl-sulfatase (Homo sapiens, UniProt P08842); assay: Inhibition of steroid sulfatase
T2 sequence (P08842 whole entry): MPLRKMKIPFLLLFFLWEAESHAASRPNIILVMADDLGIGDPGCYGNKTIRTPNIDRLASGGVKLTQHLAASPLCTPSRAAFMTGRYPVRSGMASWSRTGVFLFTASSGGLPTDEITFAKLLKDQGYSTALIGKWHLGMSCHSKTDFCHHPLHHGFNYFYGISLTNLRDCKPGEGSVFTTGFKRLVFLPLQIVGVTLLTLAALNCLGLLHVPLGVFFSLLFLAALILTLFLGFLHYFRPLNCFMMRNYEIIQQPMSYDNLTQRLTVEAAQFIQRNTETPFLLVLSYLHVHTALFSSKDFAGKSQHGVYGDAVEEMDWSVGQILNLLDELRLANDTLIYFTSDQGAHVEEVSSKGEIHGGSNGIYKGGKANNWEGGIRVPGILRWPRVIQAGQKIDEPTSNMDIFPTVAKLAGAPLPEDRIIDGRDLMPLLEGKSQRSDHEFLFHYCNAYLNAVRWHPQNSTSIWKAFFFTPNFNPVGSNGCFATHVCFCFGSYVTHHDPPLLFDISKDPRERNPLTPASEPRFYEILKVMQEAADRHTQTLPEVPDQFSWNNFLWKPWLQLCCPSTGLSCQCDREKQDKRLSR
How it was run: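 Purified recombinant human STS; fluorimetric assay with 4-methylumbelliferone sulfate as substrate. IC50 by nonlinear regression; mean of triplicate determinations.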

[7] = biological target: T1, Estrogen receptor (Homo sapiens); assay: Affinity of sulfamate compound for human estrogen receptor alpha
How it was run: (§2)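 Fluorescence polarization competition with purified human ER; ER-α final 13 nM or ER-β final 10 nM, fluorescein-estradiol tracer 1 nM final. Compounds from DMSO or ethanol stocks, 0.5% (v/v) final solvent; room temperature 2–2.5 h; triplicate wells. Four-parameter logistic fit; ED50 = concentration giving polarization midway between +tracer/+ER and +tracer/−ER controls. Tested up to solubility limit.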

[8] = biological target: Estrogen receptor beta (Homo sapiens) (UniProt Q92731); assay: Affinity of sulfamate compound for human estrogen receptor beta
How it was run: as §2

Chain of Estrogen receptor beta (Homo sapiens) (Q92731 whole entry): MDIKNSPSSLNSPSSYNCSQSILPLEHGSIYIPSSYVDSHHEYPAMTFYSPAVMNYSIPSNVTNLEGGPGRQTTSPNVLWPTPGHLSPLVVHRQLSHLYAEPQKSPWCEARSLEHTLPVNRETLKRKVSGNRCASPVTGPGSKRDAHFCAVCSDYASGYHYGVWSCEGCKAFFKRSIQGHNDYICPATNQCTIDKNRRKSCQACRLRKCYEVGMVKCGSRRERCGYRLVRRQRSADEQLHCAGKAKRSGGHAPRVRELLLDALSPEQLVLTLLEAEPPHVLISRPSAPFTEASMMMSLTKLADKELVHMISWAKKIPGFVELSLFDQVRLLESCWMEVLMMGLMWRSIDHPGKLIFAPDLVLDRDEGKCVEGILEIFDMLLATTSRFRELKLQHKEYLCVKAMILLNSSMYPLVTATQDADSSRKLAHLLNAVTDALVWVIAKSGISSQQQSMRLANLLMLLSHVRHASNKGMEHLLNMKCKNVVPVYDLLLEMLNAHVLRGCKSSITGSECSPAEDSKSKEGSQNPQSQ

Compound: O=c1cc(C23CC4CC(CC(C4)C2)C3)sc2ccc(O)cc12
- ED50 [1]: 0.48 µM
- ED50 [2]: 0.21 µM

Compound: CC(C)(C)c1cc(=O)c2cc(OS(N)(=O)=O)ccc2o1
- Stimulation [3]: 45%
- Stimulation [4]: 100%
- ED50 [1]: > 100 µM
- ED50 [2]: > 100 µM
- Stimulation [5]: 12%

Compound: O=C1CC(C23CC4CC(CC(C4)C2)C3)Oc2ccc(O)cc21 (stereo unspecified)
- ED50 [1]: 0.035 µM
- ED50 [2]: 0.1 µM

Compound: CCCCCCCCC(C)(C)c1cc(=O)c2cc(O)ccc2o1
- ED50 [1]: > 100 µM
- ED50 [2]: > 100 µM

Compound: CC(C)(C)c1cc(=O)c2cc(O)ccc2o1
- ED50 [1]: 69 µM
- ED50 [2]: 64 µM

Compound: NS(=O)(=O)Oc1ccc2oc(C34CC5CC(CC(C5)C3)C4)cc(=O)c2c1
- Stimulation [3]: 88%
- Stimulation [4]: 116%
- IC50 [6]: 0.0056 µM
- ED50 [1]: > 30 µM
- ED50 [2]: > 30 µM
- Stimulation [5]: 71%

Compound: C[C@]12CC[C@@H]3c4ccc(OS(N)(=O)=O)cc4CCC3[C@@H]1CCC2=O (single isomer, unassigned) [EMATE]
- Stimulation [3]: 112%
- ED50 [7]: 2.6 µM
- Stimulation [4]: 123%
- ED50 [8]: 3.7 µM
- Stimulation [5]: 97%

Compound: NS(=O)(=O)Oc1ccc2c(c1)C(=O)CC(C13CC4CC(CC(C4)C1)C3)O2 (stereo unspecified)
- Stimulation [3]: 90%
- Stimulation [4]: 130%
- ED50 [1]: 14 µM
- ED50 [2]: 13 µM
- Stimulation [5]: 79%

Compound: CCCCCC12CCC(CC1)C(c1cc(=O)c3cc(O)ccc3o1)C2 (stereo unspecified)
- ED50 [1]: > 100 µM
- ED50 [2]: > 100 µM

Compound: CCCCCCCCCc1cc(=O)c2cc(OS(N)(=O)=O)ccc2o1
- Stimulation [3]: 0%
- Stimulation [4]: 0%
- ED50 [1]: > 100 µM
- ED50 [2]: > 50 µM
- Stimulation [5]: 0%

Compound: NS(=O)(=O)Oc1ccc2oc(CCc3ccccc3)cc(=O)c2c1
- Stimulation [3]: 33%
- ED50 [7]: > 100 µM
- Stimulation [4]: 45%
- ED50 [8]: > 100 µM
- Stimulation [5]: 16%

Compound: CC1(C)C(c2cc(=O)c3cc(OS(N)(=O)=O)ccc3o2)C1(C)C
- Stimulation [3]: 85%
- Stimulation [4]: 120%
- ED50 [1]: 47 µM
- ED50 [2]: 30 µM
- Stimulation [5]: 52%

Compound: NS(=O)(=O)Oc1ccc2sc(C34CC5CC(CC(C5)C3)C4)cc(=O)c2c1
- Stimulation [3]: 99%
- Stimulation [4]: 120%
- ED50 [1]: 18 µM
- ED50 [2]: 4.8 µM
- Stimulation [5]: 78%

Compound: CCCCCCCCCc1cc(=O)c2cc(O)ccc2o1
- ED50 [1]: > 100 µM
- ED50 [2]: > 100 µM

Compound: CCCCCCCCC(C)(C)c1cc(=O)c2cc(OS(N)(=O)=O)ccc2o1
- Stimulation [3]: 0%
- Stimulation [4]: 0%
- ED50 [1]: > 100 µM
- ED50 [2]: > 30 µM
- Stimulation [5]: 0%

Compound: CC1(C)C(c2cc(=O)c3cc(O)ccc3o2)C1(C)C
- ED50 [1]: 2.6 µM
- ED50 [2]: 0.9 µM

Compound: C[C@]12CC[C@@H]3c4ccc(O)cc4CC[C@H]3[C@@H]1CC[C@@H]2O [ESTRADIOL]
- ED50 [1]: 0.011 µM
- Stimulation [5]: 400%

Compound: O=c1cc(C23CC4CC(CC(C4)C2)C3)oc2ccc(O)cc12
- ED50 [1]: 1.4 µM
- ED50 [2]: 1.5 µM

Compound: O=c1cc(C2CCCCCCCCCCC2)oc2ccc(O)cc12
- ED50 [1]: 1.5 µM
- ED50 [2]: 0.8 µM

Compound: NS(=O)(=O)Oc1ccc2oc(C3CCCCCCCCCCC3)cc(=O)c2c1
- Stimulation [3]: 72%
- Stimulation [4]: 118%
- ED50 [1]: > 30 µM
- ED50 [2]: > 10 µM
- Stimulation [5]: 48%
